Compound activity as filed in PubChem BioAssay.
Sampled rows, rich in hits. Any-hit rate of the full collection: about 4.6%.
CHO parental Ca = signal in parental CHO cells, OX1R antagonist counter-screen. 0.63% of 330,000 active. parental CHO-K1, ATP-induced calcium, Fluo-8 fluorescence. AID 463079. inhibition, % at 5.6 µM;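 active means inhibition above that plate's mean sample inhibition plus 3 SD, cut at about 26% in these data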;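 further: 0% = ATP-challenged DMSO wells and 100% = DMSO wells without ATP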
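Material: parental CHO cells / Compound: single nominal dose of 5.6 µM per compound / Signal: Fluo-8 fluorescence / Replicates: singlicate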
TAAR1 agonist = human TAAR1 agonism; Q96RJ0; CHO RD-HGA16 TAAR1, Fluo-8 calcium fluorescence; vehicle wells 0%, saturating PEA agonist 100%; activation, % at 3 µM; 0.99% of 360,000 active; AID 624467;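 active means activation above the mean activation of all test compounds in the run plus 3 SD, cut at about 38% in these data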
Target sequence (Q96RJ0 whole entry, looked up): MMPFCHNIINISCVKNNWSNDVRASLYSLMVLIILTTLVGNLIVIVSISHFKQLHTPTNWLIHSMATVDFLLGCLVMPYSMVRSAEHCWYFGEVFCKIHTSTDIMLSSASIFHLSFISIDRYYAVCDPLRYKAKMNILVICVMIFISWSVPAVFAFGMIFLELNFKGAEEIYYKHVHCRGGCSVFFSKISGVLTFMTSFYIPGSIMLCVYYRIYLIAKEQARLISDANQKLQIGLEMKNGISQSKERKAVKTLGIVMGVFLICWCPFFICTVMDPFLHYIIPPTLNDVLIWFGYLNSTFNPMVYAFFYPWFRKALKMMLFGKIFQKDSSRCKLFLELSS
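Repeats: no replicates (n 1) | Material: CHO-derived RD-HGA16 cells with stable Gα16 and human TAAR1 | Technique: Kinetic Fluo-8 calcium fluorescence | Schedule: 17-24 h seeding, 75 min 37 °C dye, 30 min RT | Evaluation: % activation from peak over basal fluorescence ratio, DMSO-to-PEA scaled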
OX1R antag-1 = OX1R (human) antagonism | O43613 | OX1R-expressing cells, FRET antagonist read-out | inhibition, % at 6.6 µM | 1.8% of 330,000 active | AID 485270; in the data active means inhibition mostly above about 38%, no sharp cut-off; inactive means mostly below about 40%;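 further: 0% = agonist challenge alone and 100% = reference antagonist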
OX1R antag-2 = human HCRTR1 antagonism | CHO/OX1R cells, Fluo-8 calcium fluorescence, orexin A | O43613 | inhibition, % at 5 µM | 0.43% of 330,000 active;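 active means inhibition above its plate's threshold, mean inhibition of all tested compounds on the plate plus 3 SD, cut at about 37% in these data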;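 further: 0% = orexin A challenge wells and 100% = SB-334867-A antagonist wells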
GPR7 antagonist = human neuropeptides B/W receptor 1 antagonism. inhibition, % at 4.4 µM. AID 1861. 1.1% of 290,000 active. GPR7-expressing cells, fluorescence antagonist assay. P48145; in the data active means inhibition above about 16%, passing the limit was not always enough;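 further: cells stimulated with the agonist NPW; 0% = agonist with vehicle and 100% = vehicle without agonist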
TAAR1 antag = human TAAR1 antagonism; 1.5% of 360,000 active; Q96RJ0; CHO RD-HGA16 TAAR1, Fluo-8 calcium fluorescence, antagonist; AID 624466; inhibition, % at 3 µM;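 active means inhibition above a per-plate cutoff, the mean inhibition of test compounds on that plate plus 3 SD, cut at about 49% in these data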;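 further: 0% = DMSO plus EC80 beta-PEA response and 100% = DMSO alone without agonist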
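Test system – hTAAR1-expressing CHO RD-HGA16 cells, Gα16-coupled · Also added – β-PEA at EC80 concentration, post-compound challenge · Compound – 3 µM, single point · Incubation – dye loading 75 min at 37 °C, then 30 min room temperature · Measured by – Fluo-8 intracellular calcium dye fluorescence, real-time kinetic reads · Benchmarks – vehicle and agonist controls · Replicates – singlicate, one well per test compound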
* hit, by the source's call; nt = no result shown.

SMILES | CHO parental Ca | TAAR1 agonist | OX1R antag-1 | OX1R antag-2 | GPR7 antagonist | TAAR1 antag
Cc1cc(OCC(=O)Nc2ccc3oc(-c4ccncc4)nc3c2)ccc1Cl | -4 | 4 | 9 | -13 | 18 | -6
NS(=O)(=O)c1ccc(N/N=C/c2ccc(C(=O)O)cc2)c([N+](=O)[O-])c1 | -8 | 0 | 50* | -8 | -13 | -13
Cc1cc(C)cc(N(CC(=O)NC2CCCC2)C(=O)CNC(=O)c2cccs2)c1 | -23 | 6 | 16 | -20 | 3 | -2
COCCNS(=O)(=O)c1ccc2c(c1)C(=O)c1cc(S(=O)(=O)NCCOC)ccc1-2 | 2 | 4 | 66* | -3 | 13 | 2
Clc1ccc2[nH]c3c(NCCCN4CCOCC4)ncnc3c2c1 | -9 | 0 | 9 | -8 | 20* | 18
COc1cccc(NC(=O)Nc2cccn(Cc3ccc(C)cc3)c2=O)c1 | -11 | 3 | 29 | -6 | -5 | 1
Oc1c(Cl)cc(Cl)cc1Sc1cc(Cl)cc(Cl)c1O | 101* | nt | 60* | 73* | 2 | nt
COc1ccc(OC)c(-n2c(Cn3c(-c4ccccn4)nc4ccccc43)n[nH]c2=S)c1 | -13 | 4 | 59* | 4 | -5 | -1
Cc1cc(Br)cn2c(Cc3cccc(F)c3)c(-c3ccco3)nc12 | nt | 4 | nt | nt | nt | -23
N#Cc1ccc(S(=O)(=O)N2CCCc3nc(-c4ccc(F)cc4)ccc32)cc1 | nt | 2 | nt | nt | nt | 4
CCN(CC)C(=O)C1=C(C)N(Cc2ccccc2)C(=O)C(CC(=O)NCC2CCCCC2)C1 (centres undefined) | nt | 4 | nt | nt | nt | -11
COc1cc(Br)cc2cc(C(=O)NCC3CCCO3)c(=O)oc12 (centres undefined) | 1 | 0 | 10 | -16 | -13 | 1
C#Cc1cccc(Nc2nc(NCCOC)nc3ccsc23)c1 | nt | 9 | nt | nt | nt | 57*
CN(C)S(=O)(=O)c1cccc2nsnc12 | -5 | -1 | 35* | -8 | 0 | 5
CC(C)(C)[C@H]1COC(=O)CCC/C=C/C[C@H](CC(=O)NCCO)C(=O)N1 | 4 | 0 | 2 | -2 | nt | 2
Cc1ccc(S(=O)(=O)N2C[C@H]3C(=O)C[C@@H](c4ccccc4)N(S(=O)(=O)c4ccc(C)cc4)[C@H]3C[C@H]2c2ccccc2Cl)cc1 | nt | 0 | nt | nt | nt | 0
Cc1ccccc1Cn1nc(C)c(NC(=O)C2c3ccccc3Oc3ccccc32)c1C | -6 | 39* | 24 | -2 | -4 | 6
COc1ccc(NC(=O)CSc2nc3sc(C)cc3c(=O)n2C)cc1 | 0 | -1 | 12 | -18 | -6 | -15
CC(=O)n1cc(N(C(=O)CCl)c2ccc([N+](=O)[O-])cc2)c2ccccc21 | -15 | 16 | 20 | 6 | 21* | 16
O=C(NCCc1ccccc1)c1ccccc1NC(=O)C1CCCO1 (centres undefined) | -1 | 2 | 2 | -5 | 20* | 6
COCc1c(C(=O)OCc2nc3ccsc3c(=O)[nH]2)oc2ccccc12 | -20 | 1 | 28* | 11 | nt | 1
O=C(N/C(=C/C=C/c1ccccc1)C(=O)N1CCOCC1)c1ccccc1Cl | -18 | 4 | 23 | -18 | -2 | 9
C[C@H](CO)N1C[C@H](C)[C@@H](CN(C)S(=O)(=O)c2cn(C)cn2)Oc2c(NS(=O)(=O)c3cccs3)cccc2C1=O | -17 | 4 | 11 | 27 | nt | -21
COc1cccc(NC(=O)CNC(C)CCC(C)C)c1 (centres undefined) | -7 | 38* | 14 | -3 | -7 | 4
Cc1cccc2nc(-c3cccc(NC(=O)Cc4ccccc4)c3)cn12 | -25 | -1 | 32 | -41 | -6 | -5
COc1ccc(C(C)(NC(C)=O)c2nc(-c3cccc(NC(C)=O)c3)cs2)cc1 (centres undefined) | nt | 1 | nt | nt | nt | -21
Cc1ccc(C(=O)N2NC(c3ccc(F)cc3)C3C(=O)N(c4ccc(C)cc4)C(=O)C32)cc1 (centres undefined) | -33 | 0 | 6 | -18 | -2 | 6
